This is an account of results in ChEMBL document CHEMBL1129545, “Synthesis and evaluation of the antiproliferative effects of 1-O-hexadecyl-2-O-methyl-3-O-(2'-acetamido-2'-deoxy-beta-D- glucopyranosyl)-sn-glycerol and 1-O-hexadecyl-2-O-methyl-3-0- (2'-amino-2'-deoxy-beta-D-glucopyranosyl)-sn-glycerol on epithelial cancer cell growth” (J Med Chem, 1996).

Molecules are shown by their SMILES. Some results are limits rather than exact numbers.

For orientation: IC50 means the point on the concentration scale where inhibition reaches its midpoint.

What all share (type): functional, cell-based
Assay [1] has as its system T84. Nature of the assay: Inhibitory activity against T84 epithelial Cancer cell line at the concentration 0-30 uM for 48 hr. The settings on record: Homo sapiens, T84, 48 h. The method in brief:
(§1)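 Human lines from frozen ATCC stocks: A549 in Ham's F-12, T84 in 1:1 F-12/DMEM, MCF-7 and A427 in DMEM, with 10% FBS. Log-phase cells in 24-well plates had medium replaced with drug-containing medium (0–30 μM, serial dilution of ethanol stocks) for 48 h. Coulter counts of cell increase as percent of drug-free controls; IC50 for 50% inhibition; means of eight determinations.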

The subject of assay [2] is MCF7. Nature of the assay: Inhibitory activity against MCF-7 epithelial Cancer cell line at the concentration 0-30 uM for 48 hr. Particulars: Homo sapiens, MCF7, 48 h. Summed up:
as §1

Assay [3] relates to OVCAR-3. Nature of the assay: Inhibitory activity against OVCAR-3 epithelial Cancer cell line at the concentration 0-30 uM for 48 hr. Particulars: Homo sapiens, OVCAR-3, 48 h. The method in brief:
(§2)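 OVCAR-3 ovarian adenocarcinoma cells in RPMI 1640 with 20% FBS and 10 μg/mL insulin, in 24-well plates. At log phase, medium was replaced with drug-containing medium (0–30 μM, serial dilution of ethanol stocks) for 48 h. Increase in cell number was counted on a Coulter counter relative to drug-free wells, and IC50 was taken as 50% inhibition.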

The subject of assay [4] is A549. Nature of the assay: Inhibitory activity against A549 epithelial Cancer cell line at the concentration 0-30 uM for 48 hr. The settings on record: Homo sapiens, A549, 48 h. The method in brief:
as §1

Assay [5] has as its system A-427. Nature of the assay: Inhibitory activity against A427 epithelial Cancer cell line at the concentration 0-30 uM for 48 hr. Particulars: Homo sapiens, A-427, 48 h. The method in brief:
as §1

Assay [6] deals with OVCAR-3. Nature of the assay: Inhibitory activity against OVCAR-3 cell growth. The settings on record: Homo sapiens. Summed up:
as §2

For `CCCCCCCCCCCCCCCCOC[C@H](CO[C@H]1O[C@@H](CO)[C@H](O)[C@@H](O)[C@@H]1NC(C)=O)OC`, the IC50 in assay [1] was greater than 30 µM; in assay [2], 17 µM; in assay [3], 12 µM; in assay [4], 9 µM; in assay [5] it was 24.5 µM.
As for `CCCCCCCCCCCCCCCCOC[C@H](CO[C@H]1O[C@@H](CO)[C@H](O)[C@@H](O)[C@@H]1N)OC`, the IC50 in assay [1] was 12.2 µM; in assay [2], 6.5 µM; in assay [3], 4 µM; in assay [4] it was 8.3 µM; in assay [5], 7 µM.
In the case of `CCCCCCCCCCCCCCCCOP(=O)([O-])OCC[N+](C)(C)C` [MILTEFOSINE], the IC50 in assay [6] was greater than 30 µM.
